From ChEMBL document CHEMBL1126800, “Preparation of substituted N-phenyl-4-aryl-2-pyrimidinamines as mediator release inhibitors” (J Med Chem, 1993)

Species on record: Homo sapiens
Assay: In vitro inhibition of histamine release from human basophils
Type: functional, organism-based
Summary of the method: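 Human basophils separated from leukocytes were incubated with test compound, then challenged with anti-IgE or antigen (Lichtenstein method). Histamine release was measured against controls and blanks. IC50 is the concentration lowering histamine release by 50%.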

SMILES	IC50 (Homo sapiens) [nM]	IC50 [nM]
CC(=O)N(C)c1ccc(Nc2nccc(-c3cccnc3)n2)cc1	900	–
CN(C)c1ccc(Nc2nccc(-c3cccnc3)n2)cc1	2800	–
c1coc(-c2ccnc(Nc3ccc(-n4ccnc4)cc3)n2)c1	2200	–
CCc1ccc(Nc2nccc(-c3ccnc4ccccc34)n2)cc1	4000	–
CC(=O)N(C)c1ccc(Nc2nccc(-c3ccncc3)n2)cc1	500	–
CCOC(=O)c1ccc(Nc2nccc(-c3cccnc3)n2)cc1	12400	–
c1cc(Nc2nccc(-c3ccncc3)n2)cc(-n2ccnc2)c1	–	600
CN(C)c1cccc(Nc2nccc(-c3ccncc3)n2)c1	3700	–
CCN(CC)CCCOc1ccc(Nc2nccc(-c3ccncc3)n2)cc1	1300	–
c1ccc(Nc2nccc(-c3c[nH]c4ccccc34)n2)cc1	3000	–
Cc1cccc(Nc2nccc(-c3cccs3)n2)c1	300	–
Cc1cc(-c2ccc(C)s2)nc(Nc2ccccc2)n1	24800	–
COc1ccc(Nc2nccc(-c3ccccn3)n2)cc1	8300	–
Cc1cc(C)cc(Nc2nccc(-c3cc(C)oc3C)n2)c1	4100	–
CCOC(=O)C(=O)N(c1ccccc1)c1nccc(-c2ccncc2)n1	2200	–
CCN(CC)CCOc1ccc(Nc2nccc(-c3cccnc3)n2)cc1	200	–
Cc1cn(-c2ccc(Nc3nccc(-c4ccncc4)n3)cc2)cn1	> 3000	–
Cc1cc(C)cc(Nc2ncc(C)c(-c3cccnc3)n2)c1	> 24000	–
CC1CCN(c2ccc(Nc3nccc(-c4ccco4)n3)cc2)CC1	1800	–
Cc1ccccc1Nc1nccc(-c2ccncc2)n1	3900	–

SMILES	IC50 (Homo sapiens) [nM]	IC50 [nM]
Cc1cc(C)cc(Nc2nc(C)cc(-c3ccccn3)n2)c1	> 24000	–
Cc1cc(-c2ccco2)nc(Nc2ccccc2)n1	17700	–
CC(=O)c1ccc(Nc2nccc(-c3cccnc3)n2)cc1	800	–
COc1cccc(Nc2nccc(-c3ccsc3)n2)c1	1800	–
CC1CCN(c2cccc(Nc3nccc(-c4ccco4)n3)c2)CC1	5000	–
c1ccc(-c2ccnc(Nc3ccc(-n4ccnc4)cc3)n2)nc1	1400	–
COc1cccc(Nc2nc(C)cc(-c3ccncc3)n2)c1	> 24000	–
CCc1ccc(Nc2nccc(-c3cnccn3)n2)cc1	1900	–
NS(=O)(=O)c1ccc(Nc2nccc(-c3ccncc3)n2)cc1	5100	–
c1cc(Nc2nccc(-c3cccnc3)n2)cc(OCCn2ccnc2)c1	100	–
COc1ccc(Nc2nccc(-c3ccsc3)n2)cc1	15600	–
CCN(CC)CCOc1cccc(Nc2nccc(-c3ccco3)n2)c1	1400	–
CCN(CC)CCOc1ccc(Nc2nccc(-c3ccncc3)n2)cc1	200	–
NS(=O)(=O)c1cccc(Nc2nccc(-c3ccncc3)n2)c1	500	–
CCN(CC)c1ccc(Nc2nccc(-c3ccc(C)o3)n2)cc1	28000	–
CN(C)c1ccc(Nc2nccc(-c3cccs3)n2)cc1	900	–
Cc1cccc(Nc2nccc(-c3ccc(C)s3)n2)c1	1400	–
Cc1cc(-c2ccccn2)nc(Nc2ccccc2)n1	26800	–
CCc1ccc(Nc2nccc(-c3ccncc3)n2)cc1	7700	–
Cc1cc(-c2ccncc2)nc(Nc2cccc(N(C)C)c2)n1	> 24000	–

SMILES	IC50 (Homo sapiens) [nM]	IC50 [nM]
CCc1cccc(Nc2nccc(-c3ccccn3)n2)c1	1400	–
Cc1cc(C)cc(Nc2nccc(-c3ccccn3)n2)c1	100	–
c1cc(-c2ccnc(Nc3ccc(-n4ccnc4)cc3)n2)ccn1	7600	–
Oc1ccc(Nc2nccc(-c3ccncc3)n2)cc1	3300	–
CCN(CC)CCOc1ccc(Nc2nccc(-c3ccco3)n2)cc1	1300	–
COc1ccccc1Nc1nccc(-c2cccnc2)n1	9800	–
NS(=O)(=O)c1cccc(Nc2nccc(-c3ccccn3)n2)c1	500	–
NS(=O)(=O)c1ccc(Nc2nccc(-c3cccnc3)n2)cc1	200	–
COc1cccc(Nc2nccc(-c3ccco3)n2)c1	400	–
c1cc(Nc2nccc(-c3cccs3)n2)cc(-n2ccnc2)c1	300	–
Cc1cccc(Nc2nccc(-c3ccc[nH]3)n2)c1	8500	–
CC1CCN(c2ccc(Nc3nccc(-c4ccccn4)n3)cc2)CC1	1900	–
Nc1cccc(Nc2nccc(-c3ccncc3)n2)c1	1000	–
CCOC(=O)c1cccc(Nc2nccc(-c3cccnc3)n2)c1	10500	–
CC(=O)Nc1cccc(Nc2nccc(-c3cccnc3)n2)c1	3600	–
Cc1cccc(Nc2nccc(-c3ccncc3)n2)c1	8800	–
FC(F)(F)c1cccc(Nc2nccc(-c3cccnc3)n2)c1	–	2100
CNc1ccc(Nc2nccc(-c3cccnc3)n2)cc1	2100	–
CN(C)c1ccc(Nc2nccc(-c3ccncc3)n2)cc1	3700	–
